{
  "source": "ChEMBL document CHEMBL1158991",
  "about": "“Cytotoxic and antimalarial constituents of the roots of Eurycoma longifolia” (J Nat Prod, 1991)",
  "key": {"[1]": {"system": "P388", "assay": "Cytotoxicity against mouse P388 cells", "type": "functional", "conditions": "read-out: ED50 (the source's name)"}, "[2]": {"system": "KB", "assay": "Cytotoxicity against human KB cells", "type": "functional", "conditions": "read-out: ED50 (the source's name)"}, "[3]": {"assay": "Cytotoxicity against human KBV1 cells", "type": "functional", "conditions": "KB-V1, read-out: ED50 (the source's name)"}, "[4]": {"assay": "Cytotoxicity against human fibrosarcoma cells", "type": "functional", "conditions": "Fibrosarcoma cell, read-out: ED50 (the source's name)"}, "[5]": {"assay": "Cytotoxicity against human melanoma cells", "type": "functional", "conditions": "Melanoma cell, read-out: ED50 (the source's name)"}, "[6]": {"assay": "Cytotoxicity against human lung cancer cells", "type": "functional", "conditions": "Cancer cell lines, read-out: ED50 (the source's name)"}, "[7]": {"assay": "Cytotoxicity against human breast cancer cells", "type": "functional", "conditions": "Cancer cell lines, read-out: ED50 (the source's name)"}, "[8]": {"assay": "Cytotoxicity against human colon cancer cells", "type": "functional", "conditions": "Cancer cell lines, read-out: ED50 (the source's name)"}, "[9]": {"system": "Plasmodium falciparum", "assay": "Antimalarial activity against Plasmodium falciparum D6 in human erythrocytes after 24 hrs by [3H]hypoxanthine uptake", "type": "functional, organism-based", "outline": "(§1)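 P. falciparum (D-6 chloroquine-sensitive, W-2 chloroquine-resistant) kept in type A+ human erythrocytes, RPMI-1640 with 32 mM NaHCO3, 35 mM HEPES and 10% heat-inactivated A+ plasma, 5% O2/5% CO2/90% N2, 37°. Assay: 0.5–1.0% parasitemia, 1.0% hematocrit, triplicates over 7-5000 ng/ml, 24 h. Then 0.5 µCi [3H]-hypoxanthine added for a further 18-24 h. Uninfected-cell dpm subtracted. IC50 by linear regression.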"}, "[10]": {"system": "Plasmodium falciparum", "assay": "Antimalarial activity against Plasmodium falciparum W2 in human erythrocytes after 24 hrs by [3H]hypoxanthine uptake", "type": "functional, organism-based", "outline": "as §1"}},
  "data": [
    {"smiles": "COc1ccc2c3ccnc4ccc(=O)n(c2c1)c43", "values": [
      {"measurement": "EC50", "setting": "[1]", "result": 1.4, "unit": "µg/mL"}
    ]},
    {"smiles": "O=c1ccc2nccc3c4ccc(O)cc4n1c23", "values": [
      {"measurement": "EC50", "setting": "[2]", "result": 2, "unit": "µg/mL"},
      {"measurement": "EC50", "setting": "[3]", "result": "> 20", "unit": "µg/mL"},
      {"measurement": "EC50", "setting": "[4]", "result": 3.5, "unit": "µg/mL"},
      {"measurement": "EC50", "setting": "[5]", "result": 5.4, "unit": "µg/mL"},
      {"measurement": "EC50", "setting": "[6]", "result": 3.8, "unit": "µg/mL"},
      {"measurement": "EC50", "setting": "[7]", "result": 2.6, "unit": "µg/mL"},
      {"measurement": "EC50", "setting": "[8]", "result": 4.8, "unit": "µg/mL"},
      {"measurement": "EC50", "setting": "[1]", "result": 1.5, "unit": "µg/mL"}
    ]},
    {"smiles": "C=C[C@H]1CN2CC[C@H]1C[C@H]2[C@H](O)c1ccnc2ccc(OC)cc12", "note": "[QUININE]", "values": [
      {"measurement": "IC50", "setting": "[9]", "result": 0.0194, "unit": "µg/mL"},
      {"measurement": "IC50", "setting": "[10]", "result": 0.114, "unit": "µg/mL"}
    ]},
    {"smiles": "COc1ccc2c3cc[n+]([O-])c4ccc(=O)n(c2c1)c34", "values": [
      {"measurement": "EC50", "setting": "[2]", "result": 3.8, "unit": "µg/mL"},
      {"measurement": "EC50", "setting": "[3]", "result": "> 20", "unit": "µg/mL"},
      {"measurement": "EC50", "setting": "[4]", "result": 4.5, "unit": "µg/mL"},
      {"measurement": "EC50", "setting": "[5]", "result": 6.5, "unit": "µg/mL"},
      {"measurement": "EC50", "setting": "[6]", "result": 5.2, "unit": "µg/mL"},
      {"measurement": "EC50", "setting": "[7]", "result": 6, "unit": "µg/mL"},
      {"measurement": "EC50", "setting": "[8]", "result": 8.1, "unit": "µg/mL"},
      {"measurement": "EC50", "setting": "[1]", "result": 11.7, "unit": "µg/mL"}
    ]},
    {"smiles": "C=C1[C@@H](O)[C@@]2(O)OC[C@]34[C@H]2[C@@]2(C)[C@H](O)C(=O)C=C(C)[C@@H]2C[C@H]3OC(=O)[C@H](O)[C@@]14O", "note": "[EURYCOMANONE]", "values": [
      {"measurement": "EC50", "setting": "[2]", "result": 1.9, "unit": "µg/mL"},
      {"measurement": "EC50", "setting": "[3]", "result": 0.8, "unit": "µg/mL"},
      {"measurement": "EC50", "setting": "[4]", "result": 0.2, "unit": "µg/mL"},
      {"measurement": "EC50", "setting": "[5]", "result": 8.2, "unit": "µg/mL"},
      {"measurement": "EC50", "setting": "[6]", "result": 14.3, "unit": "µg/mL"},
      {"measurement": "EC50", "setting": "[7]", "result": 1.1, "unit": "µg/mL"},
      {"measurement": "EC50", "setting": "[8]", "result": 1.2, "unit": "µg/mL"},
      {"measurement": "EC50", "setting": "[1]", "result": "> 20", "unit": "µg/mL"},
      {"measurement": "IC50", "setting": "[9]", "result": 0.0477, "unit": "µg/mL"},
      {"measurement": "IC50", "setting": "[10]", "result": 0.0481, "unit": "µg/mL"}
    ]},
    {"smiles": "O=c1ccc2c3c(cc[n+]2[O-])c2ccc(O)cc2n13", "values": [
      {"measurement": "EC50", "setting": "[2]", "result": 4.8, "unit": "µg/mL"},
      {"measurement": "EC50", "setting": "[3]", "result": "> 20", "unit": "µg/mL"},
      {"measurement": "EC50", "setting": "[4]", "result": 4.9, "unit": "µg/mL"},
      {"measurement": "EC50", "setting": "[5]", "result": 7, "unit": "µg/mL"},
      {"measurement": "EC50", "setting": "[6]", "result": 5.1, "unit": "µg/mL"},
      {"measurement": "EC50", "setting": "[7]", "result": 3.5, "unit": "µg/mL"},
      {"measurement": "EC50", "setting": "[8]", "result": 7.5, "unit": "µg/mL"},
      {"measurement": "EC50", "setting": "[1]", "result": 12, "unit": "µg/mL"}
    ]},
    {"smiles": "C[C@@H]1CC[C@H]2[C@@H](C)C(=O)O[C@@H]3O[C@@]4(C)CC[C@@H]1[C@]32OO4", "note": "[ARTEMISININ]", "values": [
      {"measurement": "IC50", "setting": "[9]", "result": 0.0027, "unit": "µg/mL"},
      {"measurement": "IC50", "setting": "[10]", "result": 0.0018, "unit": "µg/mL"}
    ]},
    {"smiles": "COc1ccc2c(c1)[nH]c1c(CCC(=O)O)nccc12", "values": [
      {"measurement": "IC50", "setting": "[9]", "result": 3.14, "unit": "µg/mL"},
      {"measurement": "IC50", "setting": "[10]", "result": 2.98, "unit": "µg/mL"}
    ]},
    {"smiles": "OC(c1cc(C(F)(F)F)nc2c(C(F)(F)F)cccc12)C1CCCCN1", "note": "(configuration not stated) [MEFLOQUINE]", "values": [
      {"measurement": "IC50", "setting": "[9]", "result": 0.0095, "unit": "µg/mL"}
    ]}
  ]
}
